In ChEMBL document CHEMBL1629532, “Design, synthesis, and structure-activity relationships of 3-ethynyl-1H-indazoles as inhibitors of the phosphatidylinositol 3-kinase signaling pathway” (J Med Chem, 2010):
The source made the active and inactive calls. The rule behind the calls is not given here.

Experiments:
[1] = test system: Proto-oncogene tyrosine-protein kinase receptor Ret (Homo sapiens), P07949 [V804L]; assay: Inhibition of RET V804L mutant at 10 uM
[2] = biological target: MAP/microtubule affinity-regulating kinase 4 (Homo sapiens) (UniProt Q96L34); assay: Inhibition of MARK4 at 10 uM
[3] = biological target: Misshapen-like kinase 1 (Homo sapiens) (UniProt Q8N4C8); assay: Inhibition of MINK1 at 10 uM
[4] = test system: Plasma; assay: Metabolic stability in rat plasma assessed as compound remaining at 1 uM after 60 mins by Lc/Ms method; format: ADME, cell-free; settings: 1 h
Method in brief: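 Compound at 1 µM (2.5% DMSO final) in fresh rat plasma at 37 °C. Stopped at 0, 30 and 60 min with two volumes methanol plus internal standard, then LC-MS. Percent parent remaining relative to 0 min, from peak area ratios to internal standard. Duplicate runs, with a plasma-labile positive control.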

[5] = test system: MCF7; assay: Growth inhibition of human MCF7 cells after 72 hrs by ATPlite assay; format: functional; settings: MCF7, 72 h
Method in brief: (§1)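 Cells seeded at about 3000 per well, grown 24 h, then given fresh medium and test compound in triplicate at 0.5 to 100µM in DMSO (0.5% final). Exposure 72 h at 37 °C, 5% CO₂. Viability measured by ATPlite luminescence and normalized to DMSO-treated controls. GI50 obtained by curve fitting. HeLa cultured in DMEM/10% FBS; MCF7, MDA-MB-231 and PC3 cultured in RPMI+GlutaMAX/10% FBS.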

[6] = biological target: Vascular endothelial growth factor receptor 2 (Homo sapiens) (UniProt P35968); assay: Inhibition of KDR at 10 uM
[7] = biological target: Serine/threonine-protein kinase Sgk1 (Homo sapiens) (UniProt O00141); assay: Inhibition of SGK1 at 10 uM
[8] = biological target: Phosphatidylinositol 4,5-bisphosphate 3-kinase catalytic subunit gamma isoform (Homo sapiens, UniProt P48736); assay: Inhibition of PI3Kgamma
[9] = biological target: High affinity nerve growth factor receptor (Homo sapiens) (UniProt P04629); assay: Inhibition of NTRK1 at 10 uM
[10] = test system: Receptor-type tyrosine-protein kinase FLT3 (Homo sapiens), P36888 [D835Y]; assay: Inhibition of FLT3 D835Y mutant at 10 uM
[11] = biological target: Receptor-type tyrosine-protein kinase FLT3 (Homo sapiens) (UniProt P36888); assay: Inhibition of FLT3 at 10 uM
[12] = test system: Leucine-rich repeat serine/threonine-protein kinase 2 (Homo sapiens), Q5S007 [G2019S]; assay: Inhibition of LRKK2 G2019S mutant at 10 uM
[13] = test system: HeLa; assay: Growth inhibition of human HeLa cells after 72 hrs by ATPlite assay; format: functional; method in brief: as §1
[14] = test system: Platelet-derived growth factor receptor alpha (Homo sapiens), P16234 [T674I]; assay: Inhibition of PDGFRA T674I mutant at 10 uM
[15] = test system: Proto-oncogene tyrosine-protein kinase receptor Ret (Homo sapiens), P07949 [Y791F]; assay: Inhibition of RET Y791F mutant at 10 uM
[16] = biological target: NUAK family SNF1-like kinase 1 (Homo sapiens) (UniProt O60285); assay: Inhibition of NUAK1 at 10 uM
[17] = biological target: Serine/threonine-protein kinase haspin (Homo sapiens) (UniProt Q8TF76); assay: Inhibition of GSG2 at 10 uM
[18] = test system: MDA-MB-231; assay: Growth inhibition of human MDA-MB-231 cells after 72 hrs by ATPlite assay; format: functional; settings: MDA-MB-231, 72 h; method in brief: as §1
[19] = biological target: BDNF/NT-3 growth factors receptor (Homo sapiens) (UniProt Q16620); assay: Inhibition of NTRK2 at 10 uM
[20] = biological target: Muscle, skeletal receptor tyrosine-protein kinase (Homo sapiens) (UniProt O15146); assay: Inhibition of MUSK at 10 uM
[21] = biological target: Tyrosine-protein kinase ABL1 (Homo sapiens) (UniProt P00519); assay: Inhibition of ABL1 […] mutant at 10 uM
[22] = biological target: Tyrosine-protein kinase SYK (Homo sapiens) (UniProt P43405); assay: Inhibition of SYK at 10 uM
[23] = biological target: RAC-alpha serine/threonine-protein kinase (Homo sapiens) (UniProt P31749); assay: Inhibition of AKT1 by biochemical assay
[24] = biological target: Mitogen-activated protein kinase 8 (Homo sapiens) (UniProt P45983); assay: Inhibition of JNK1 at 10 uM

Vascular endothelial growth factor receptor 2 (Homo sapiens), sequence (P35968 whole entry): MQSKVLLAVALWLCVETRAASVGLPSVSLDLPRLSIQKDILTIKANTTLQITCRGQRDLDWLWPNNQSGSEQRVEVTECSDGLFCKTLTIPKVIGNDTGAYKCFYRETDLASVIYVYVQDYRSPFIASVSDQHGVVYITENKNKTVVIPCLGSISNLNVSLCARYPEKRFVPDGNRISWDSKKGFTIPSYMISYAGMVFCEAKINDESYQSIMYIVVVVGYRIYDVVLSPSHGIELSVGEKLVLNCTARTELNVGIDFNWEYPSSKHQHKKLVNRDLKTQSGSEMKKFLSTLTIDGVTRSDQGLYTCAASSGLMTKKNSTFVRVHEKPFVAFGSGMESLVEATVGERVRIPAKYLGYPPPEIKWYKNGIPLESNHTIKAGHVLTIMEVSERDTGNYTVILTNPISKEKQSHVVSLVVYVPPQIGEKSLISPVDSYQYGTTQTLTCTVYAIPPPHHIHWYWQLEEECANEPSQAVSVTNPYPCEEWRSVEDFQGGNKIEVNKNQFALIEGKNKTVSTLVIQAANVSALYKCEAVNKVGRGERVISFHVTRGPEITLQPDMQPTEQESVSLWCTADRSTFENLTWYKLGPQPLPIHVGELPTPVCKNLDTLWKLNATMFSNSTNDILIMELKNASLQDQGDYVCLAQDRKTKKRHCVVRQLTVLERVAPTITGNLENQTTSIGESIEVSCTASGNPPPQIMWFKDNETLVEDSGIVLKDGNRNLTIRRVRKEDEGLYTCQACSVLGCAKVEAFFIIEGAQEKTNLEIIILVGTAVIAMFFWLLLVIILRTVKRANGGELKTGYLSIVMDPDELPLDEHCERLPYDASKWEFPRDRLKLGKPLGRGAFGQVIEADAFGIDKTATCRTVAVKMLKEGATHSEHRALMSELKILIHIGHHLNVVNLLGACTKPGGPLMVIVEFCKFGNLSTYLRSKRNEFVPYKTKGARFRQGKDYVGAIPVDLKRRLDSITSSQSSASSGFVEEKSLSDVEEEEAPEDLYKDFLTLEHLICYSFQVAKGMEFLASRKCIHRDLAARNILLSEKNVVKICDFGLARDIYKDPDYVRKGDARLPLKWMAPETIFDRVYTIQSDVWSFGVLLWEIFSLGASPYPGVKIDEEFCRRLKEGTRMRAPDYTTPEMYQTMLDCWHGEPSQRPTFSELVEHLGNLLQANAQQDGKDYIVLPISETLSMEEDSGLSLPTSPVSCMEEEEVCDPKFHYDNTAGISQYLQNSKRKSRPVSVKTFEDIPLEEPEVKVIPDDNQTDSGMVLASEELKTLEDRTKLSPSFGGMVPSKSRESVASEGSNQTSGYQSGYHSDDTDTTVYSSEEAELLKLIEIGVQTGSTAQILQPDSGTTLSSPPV
Platelet-derived growth factor receptor alpha (Homo sapiens), P16234 [T674I], sequence (P16234 whole entry T674I): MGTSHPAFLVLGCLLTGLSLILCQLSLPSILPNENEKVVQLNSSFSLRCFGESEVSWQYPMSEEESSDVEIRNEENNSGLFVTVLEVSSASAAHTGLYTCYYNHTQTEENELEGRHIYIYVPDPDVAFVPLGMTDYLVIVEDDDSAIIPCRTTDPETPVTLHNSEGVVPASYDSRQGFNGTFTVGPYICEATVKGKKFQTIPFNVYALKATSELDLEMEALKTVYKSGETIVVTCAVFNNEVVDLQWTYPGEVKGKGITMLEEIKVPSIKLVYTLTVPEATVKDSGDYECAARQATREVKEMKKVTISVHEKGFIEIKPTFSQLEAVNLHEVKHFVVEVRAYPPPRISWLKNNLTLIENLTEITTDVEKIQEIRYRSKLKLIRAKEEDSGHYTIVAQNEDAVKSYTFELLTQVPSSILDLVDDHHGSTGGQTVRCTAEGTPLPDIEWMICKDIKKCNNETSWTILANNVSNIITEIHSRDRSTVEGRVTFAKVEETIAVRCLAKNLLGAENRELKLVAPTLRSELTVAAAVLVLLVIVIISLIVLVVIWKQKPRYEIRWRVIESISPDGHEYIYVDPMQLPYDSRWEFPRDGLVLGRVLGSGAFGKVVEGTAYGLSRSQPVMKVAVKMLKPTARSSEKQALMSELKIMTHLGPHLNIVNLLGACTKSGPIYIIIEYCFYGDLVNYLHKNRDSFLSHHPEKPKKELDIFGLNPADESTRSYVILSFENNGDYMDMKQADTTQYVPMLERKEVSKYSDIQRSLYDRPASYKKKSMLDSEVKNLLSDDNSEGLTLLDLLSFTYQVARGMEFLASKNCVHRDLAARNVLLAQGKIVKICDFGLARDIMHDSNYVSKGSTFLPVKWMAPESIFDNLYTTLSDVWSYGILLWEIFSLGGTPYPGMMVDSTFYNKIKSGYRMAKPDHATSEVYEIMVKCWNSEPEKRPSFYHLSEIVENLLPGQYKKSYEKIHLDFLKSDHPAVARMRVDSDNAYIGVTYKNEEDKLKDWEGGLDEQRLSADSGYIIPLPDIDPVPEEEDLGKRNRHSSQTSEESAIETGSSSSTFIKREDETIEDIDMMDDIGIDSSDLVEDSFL
BDNF/NT-3 growth factors receptor (Homo sapiens), sequence (Q16620 32-822 limits assumed): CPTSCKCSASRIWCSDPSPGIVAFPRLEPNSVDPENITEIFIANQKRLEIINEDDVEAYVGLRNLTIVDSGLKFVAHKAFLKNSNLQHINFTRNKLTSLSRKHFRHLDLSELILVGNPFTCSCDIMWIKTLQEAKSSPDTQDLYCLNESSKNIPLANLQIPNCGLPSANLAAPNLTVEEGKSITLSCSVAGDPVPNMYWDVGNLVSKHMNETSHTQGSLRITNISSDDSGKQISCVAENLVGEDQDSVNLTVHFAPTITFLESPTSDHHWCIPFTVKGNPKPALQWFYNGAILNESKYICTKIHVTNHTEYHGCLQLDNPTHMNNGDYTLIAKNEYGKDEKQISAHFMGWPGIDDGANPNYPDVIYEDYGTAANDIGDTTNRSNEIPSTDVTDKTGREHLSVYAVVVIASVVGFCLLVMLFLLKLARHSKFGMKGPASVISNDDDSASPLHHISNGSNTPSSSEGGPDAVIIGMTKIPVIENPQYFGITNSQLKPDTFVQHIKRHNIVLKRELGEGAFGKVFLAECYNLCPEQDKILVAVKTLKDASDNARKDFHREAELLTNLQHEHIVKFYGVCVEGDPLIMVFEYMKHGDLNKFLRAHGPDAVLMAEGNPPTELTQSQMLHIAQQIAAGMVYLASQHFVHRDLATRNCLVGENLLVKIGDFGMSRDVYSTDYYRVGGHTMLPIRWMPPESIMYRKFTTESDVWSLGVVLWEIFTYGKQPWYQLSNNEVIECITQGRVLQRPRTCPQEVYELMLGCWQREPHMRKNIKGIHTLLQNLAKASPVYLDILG
Proto-oncogene tyrosine-protein kinase receptor Ret (Homo sapiens), P07949 [Y791F], sequence (P07949 whole entry Y791F): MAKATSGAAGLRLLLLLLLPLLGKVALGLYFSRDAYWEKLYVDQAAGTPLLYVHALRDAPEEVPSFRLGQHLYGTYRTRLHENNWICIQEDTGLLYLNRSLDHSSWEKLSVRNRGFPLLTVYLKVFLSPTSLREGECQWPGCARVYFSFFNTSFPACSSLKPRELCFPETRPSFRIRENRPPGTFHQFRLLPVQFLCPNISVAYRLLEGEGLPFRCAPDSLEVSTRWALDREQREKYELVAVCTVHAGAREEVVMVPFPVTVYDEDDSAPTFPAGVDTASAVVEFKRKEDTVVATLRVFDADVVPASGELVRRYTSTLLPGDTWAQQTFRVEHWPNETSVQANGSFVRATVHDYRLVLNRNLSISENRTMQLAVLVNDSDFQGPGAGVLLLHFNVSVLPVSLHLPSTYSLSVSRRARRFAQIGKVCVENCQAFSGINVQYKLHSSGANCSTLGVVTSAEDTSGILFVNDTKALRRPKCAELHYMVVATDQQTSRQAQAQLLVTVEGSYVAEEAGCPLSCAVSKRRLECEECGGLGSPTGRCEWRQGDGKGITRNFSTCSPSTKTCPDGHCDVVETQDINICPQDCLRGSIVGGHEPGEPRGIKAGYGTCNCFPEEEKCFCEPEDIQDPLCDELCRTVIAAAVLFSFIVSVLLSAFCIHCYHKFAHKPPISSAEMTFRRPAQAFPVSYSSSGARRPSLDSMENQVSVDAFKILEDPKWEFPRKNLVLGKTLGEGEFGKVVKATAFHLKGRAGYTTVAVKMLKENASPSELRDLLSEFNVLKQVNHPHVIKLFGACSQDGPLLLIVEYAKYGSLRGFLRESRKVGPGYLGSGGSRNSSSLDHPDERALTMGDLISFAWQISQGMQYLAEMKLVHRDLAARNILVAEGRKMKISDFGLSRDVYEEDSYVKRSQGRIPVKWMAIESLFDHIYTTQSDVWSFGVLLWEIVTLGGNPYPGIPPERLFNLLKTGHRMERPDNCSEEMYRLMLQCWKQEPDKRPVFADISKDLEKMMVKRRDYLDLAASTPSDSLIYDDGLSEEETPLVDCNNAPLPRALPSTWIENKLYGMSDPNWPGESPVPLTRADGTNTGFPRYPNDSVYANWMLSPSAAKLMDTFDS
RAC-alpha serine/threonine-protein kinase (Homo sapiens), sequence (P31749 whole entry): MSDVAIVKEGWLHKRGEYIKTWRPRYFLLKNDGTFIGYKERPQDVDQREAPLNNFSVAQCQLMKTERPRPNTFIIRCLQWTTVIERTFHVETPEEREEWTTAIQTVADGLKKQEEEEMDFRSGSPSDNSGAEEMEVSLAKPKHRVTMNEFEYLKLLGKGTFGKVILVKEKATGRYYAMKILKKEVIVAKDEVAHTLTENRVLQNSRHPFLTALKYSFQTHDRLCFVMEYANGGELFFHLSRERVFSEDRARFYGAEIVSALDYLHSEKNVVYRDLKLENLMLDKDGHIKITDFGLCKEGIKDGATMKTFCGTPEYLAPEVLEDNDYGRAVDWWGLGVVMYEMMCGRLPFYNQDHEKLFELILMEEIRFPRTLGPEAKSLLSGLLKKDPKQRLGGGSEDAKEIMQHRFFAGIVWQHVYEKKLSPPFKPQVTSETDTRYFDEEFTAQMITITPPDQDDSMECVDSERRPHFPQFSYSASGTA
Proto-oncogene tyrosine-protein kinase receptor Ret (Homo sapiens), P07949 [V804L], sequence (P07949 whole entry V804L): as the sequence (P07949 whole entry Y791F) above, with F791Y, V804L counted along it

For `C(#Cc1n[nH]c2ccccc12)c1ccncc1`, the inhibition [1] was > 50%, the inhibition [2] was > 50% and the inhibition [3] was > 50%. For the same compound, the Stability [4] was 97%, the GI50 [5] was 2.58 µM and the inhibition [6] was > 50%. The inhibition [7] was > 50%, the IC50 [8] was 40 µM and the inhibition [9] was > 50%. For the same compound, the inhibition [10] was > 50%, the inhibition [11] was > 50% and the inhibition [12] was > 50%. The GI50 [13] was 2.53 µM, the inhibition [14] was > 50% and the inhibition [15] was > 50%. For the same compound, the inhibition [16] was > 50%, the inhibition [17] was > 50% and the GI50 [18] was 7.84 µM. For the same compound, the inhibition [19] was > 50%, the inhibition [20] was > 50% and the inhibition [21] was > 50%. The inhibition [22] was > 50%, the inhibition [23] was “inactive” and the inhibition [24] was > 50%.
